Data set [1] relates to αvβ3 integrin. To be noted: cited from earlier work.
Data set [2] deals with αvβ3 integrin-negative FaDu xenograft tumours (αvβ3 integrin expressed solely on neovasculature). The experiment in a line: Ex vivo biodistribution in mice with FaDu xenografts. To be noted: i.v. 0.5 nmol/mouse, 1 h post injection, n=5; for Tumour uptake, FaDu: mean ± SD; for Tumour-to-blood ratio, FaDu / Tumour-to-duodenum ratio / Tumour-to-heart ratio / Tumour-to-kidneys ratio / Tumour-to-liver ratio / Tumour-to-lung ratio / Tumour-to-muscle ratio / Tumour-to-pancreas ratio / Tumour-to-spleen ratio / Tumour-to-stomach ratio: FaDu.

Test in data set [3]: as above
To be noted: female, BALB/c nude (BALB/c nu/nu/Foxn1nu), mouse, salivary glands, iv, 0.5 nmol/mouse.

In data set [4] the test system is αvβ3 integrin-positive SK-RC-52 xenograft tumours. The experiment in a line: Ex vivo biodistribution in mice with SK-RC-52 xenografts. To be noted: i.v. 0.5 nmol/mouse, 1 h post injection, n=5; for Tumour uptake, SK-RC-52: mean ± SD; for Tumour-to-blood ratio, SK-RC-52 / Tumour-to-duodenum ratio / Tumour-to-heart ratio / Tumour-to-kidneys ratio / Tumour-to-liver ratio / Tumour-to-lung ratio / Tumour-to-muscle ratio / Tumour-to-pancreas ratio / Tumour-to-spleen ratio / Tumour-to-stomach ratio: SK-RC-52. The method, boiled down: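 Female athymic BALB/c nu/nu mice (6–8 weeks) received 2x10^6 SK-RC-52 cells s.c. in the left flank. Cells were grown in RPMI 1640 with 10% FCS and 1% glutamine. The 68Ga-labelled test compound (15 MBq in 0.3 ml PBS with 0.5% BSA, pH 7.4) was injected via the tail vein into awake, heat-lamp-warmed mice. After CO2/O2 euthanasia, tissues were dissected, weighed and gamma-counted against 1% standards, giving %ID/g.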

Each structure is given as a SMILES string.

Turning to `C/C1=C/C(=O)N(O)CCC[C@H](NC(=O)CCC(=O)NCCCC[C@@H]2NC(=O)[C@@H](Cc3ccccc3)NC(=O)[C@H](CC(=O)O)NC(=O)CNC(=O)[C@H](CCCNC(=N)N)NC2=O)C(=O)OCC/C(C)=C\C(=O)N(O)CCC[C@H](NC(=O)CCC(=O)NCCCC[C@@H]2NC(=O)[C@@H](Cc3ccccc3)NC(=O)[C@H](CC(=O)O)NC(=O)CNC(=O)[C@H](CCCNC(=N)N)NC2=O)C(=O)OCC/C(C)=C\C(=O)N(O)CCC[C@H](NC(=O)CCC(=O)NCCCC[C@@H]2NC(=O)[C@@H](Cc3ccccc3)NC(=O)[C@H](CC(=O)O)NC(=O)CNC(=O)[C@H](CCCNC(=N)N)NC2=O)C(=O)OCC1` [^68Ga-FSC-(RGD)3, metal not drawn], the “Tumour targeting compared to monomeric RGD peptides” value in data set [1] is on record as “improved tumour targeting”. Moreover, in data set [2], the “Tumour uptake, FaDu” value is listed as 1.9±0.3 %ID/g; the “Tumour-to-blood ratio, FaDu” value is 3.5±0.6; the Tumour-to-duodenum ratio is on record as 0.4±0.08; the Tumour-to-heart ratio came to 2.4±0.4. In addition, in data set [2], the Tumour-to-kidneys ratio amounted to 0.4±0.05, the Tumour-to-liver ratio is 0.8±0.1, the Tumour-to-lung ratio was 0.9±0.1 and the Tumour-to-muscle ratio was determined as 3.6±0.6. In addition, in data set [2], the Tumour-to-pancreas ratio was found to be 3.0±0.4, the Tumour-to-spleen ratio came to 0.6±0.06 and the Tumour-to-stomach ratio came to 0.6±0.1. Also, the tissue uptake at 1 h in data set [3] was found to be 2.2 ± 0.3 %ID/g. In addition, in data set [4], the “Tumour uptake, SK-RC-52” value worked out at 12.5±2.5 %ID/g; the “Tumour-to-blood ratio, SK-RC-52” value came to 30.7±8.1; the Tumour-to-duodenum ratio turned out to be 1.5±0.4; the Tumour-to-heart ratio is listed as 12.4±3.2. Further, in data set [4], the Tumour-to-kidneys ratio is given as 1.9±0.3, the Tumour-to-liver ratio is on record as 2.5±0.2, the Tumour-to-lung ratio amounted to 4.8±0.9 and the Tumour-to-muscle ratio was determined as 17.2±3.2. In data set [4], the Tumour-to-pancreas ratio was 17.9±3.5, the Tumour-to-spleen ratio came out at 2.6±0.5 and the Tumour-to-stomach ratio is 2.6±0.3.
Consider `N=C(N)NCCC[C@@H]1NC(=O)[C@H](CCCCNC(=O)CCOCCOCCOCCOCCNC(=O)CCP(=O)(O)CN2CCN(CP(=O)(O)CCC(=O)NCCOCCOCCOCCOCCC(=O)NCCCC[C@@H]3NC(=O)[C@@H](Cc4ccccc4)NC(=O)[C@H](CC(=O)O)NC(=O)CNC(=O)[C@H](CCCNC(=N)N)NC3=O)CCN(CP(=O)(O)CCC(=O)NCCOCCOCCOCCOCCC(=O)NCCCC[C@@H]3NC(=O)[C@@H](Cc4ccccc4)NC(=O)[C@H](CC(=O)O)NC(=O)CNC(=O)[C@H](CCCNC(=N)N)NC3=O)CC2)NC(=O)[C@@H](Cc2ccccc2)NC(=O)[C@H](CC(=O)O)NC(=O)CNC1=O` (single isomer, unassigned) [^68Ga-TRAP-(RGD)3, metal not drawn], for which the “Tumour targeting compared to monomeric RGD peptides” value in data set [1] is given as “improved tumour targeting”. In data set [2], the “Tumour uptake, FaDu” value is 1.0±0.2 %ID/g; the “Tumour-to-blood ratio, FaDu” value turned out to be 5.8±0.9; the Tumour-to-duodenum ratio is recorded as 0.3±0.07; the Tumour-to-heart ratio is on record as 4.4±1.4. In addition, in data set [2], the Tumour-to-kidneys ratio stood at 0.5±0.1, the Tumour-to-liver ratio turned out to be 0.8±0.2, the Tumour-to-lung ratio stood at 1.5±0.4 and the Tumour-to-muscle ratio was determined as 4.8±1.2. In data set [2], the Tumour-to-pancreas ratio is reported as 4.6±1.0, the Tumour-to-spleen ratio is recorded as 0.9±0.2 and the Tumour-to-stomach ratio was 0.8±0.2. The same compound displayed a tissue uptake at 1 h in data set [3] of 0.7 ± 0.1 %ID/g. Besides, in data set [4], the “Tumour uptake, SK-RC-52” value is 4.4±0.8 %ID/g; the “Tumour-to-blood ratio, SK-RC-52” value worked out at 38.5±3.8; the Tumour-to-duodenum ratio is given as 1.4±0.4; the Tumour-to-heart ratio is listed as 15.3±2.3. For the same compound, in data set [4], the Tumour-to-kidneys ratio turned out to be 1.1±0.1, the Tumour-to-liver ratio is on record as 3.0±0.5, the Tumour-to-lung ratio is listed as 4.8±0.9 and the Tumour-to-muscle ratio was found to be 20.9±3.6. For the same compound, in data set [4], the Tumour-to-pancreas ratio is reported as 17.3±3.7, the Tumour-to-spleen ratio came out at 3.0±0.5 and the Tumour-to-stomach ratio was 3.0±0.7.

Source of the values: PMC6175042 (Journal of nuclear medicine : official publication, Society …, 2018).
